Assay outcomes: PubChem BioAssay, NMMLSC
In the library only some 2.3% were active in any assay of this set; here they are far more common.
Arr AP2 block: human beta-arrestin and AP2 interaction inhibition; inhibition, % at 10 µM; FITC-arrestin peptide / GST-AP2 beads, flow cytometry; AP2 beta2 appendage carries R879A mutation; 340,000 tested, 0.31% active;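 active = inhibition above a set limit, near 3 SD of compounds lacking own fluorescence, cut at about 54% in these data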;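 also: plate controls were DMSO wells for no effect and 5 µM unlabelled arrestin peptide for full effect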
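test system = AP2 appendage R879A on GSH beads | buffer or medium = PBS plus Tween 20 (0.05%) and BSA (0.1%) | incubation = 12 min plus 1 h, RT | detection = bead flow cytometry, FITC channel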
MEKK2 mut-MEK5: signal of MEK5 binding to mutant human MEKK2 PB1 domain; 290,000 tested, 0.35% active; AID 1530; percent response, % at 10 µM; bead flow cytometry, Alexa488-MEK5 binding to MEKK2 mutant; in the data active = percent response above about 24%, passing the limit was not always enough
MEKK2 WT-MEK5: raises or lowers MEK5 binding to wildtype human MEKK2 PB1 domain; Q9Y2U5; bead flow cytometry, Alexa488-MEK5 binding to MEKK2 WT; actives lie on both sides; binding response (% of control), % at 10 µM; 290,000 tested, 1.1% active; in the data active = binding response below about 67% or above about 130%
MEKK3 PB1 HTS: modulators (inhibitors or enhancers) of MEK5 binding to human MEKK3 PB1 domain; bead-based flow cytometry, Alexa488-MEK5 binding to MEKK3; actives lie on both sides; 0 = blocked by unlabeled MEK5, 100 = vehicle; binding response (% of control), % at 10 µM; 290,000 tested, 1.4% active; Q99759; AID 1529;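 active = binding response more than 3 SD above or below the average of its plate-row segment, actives on both sides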;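 also: Alexa488 bead fluorescence after subtracting the streptavidin-only scavenger bead signal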
Target sequence (Q99759 whole entry, looked up, the tested form may be a part): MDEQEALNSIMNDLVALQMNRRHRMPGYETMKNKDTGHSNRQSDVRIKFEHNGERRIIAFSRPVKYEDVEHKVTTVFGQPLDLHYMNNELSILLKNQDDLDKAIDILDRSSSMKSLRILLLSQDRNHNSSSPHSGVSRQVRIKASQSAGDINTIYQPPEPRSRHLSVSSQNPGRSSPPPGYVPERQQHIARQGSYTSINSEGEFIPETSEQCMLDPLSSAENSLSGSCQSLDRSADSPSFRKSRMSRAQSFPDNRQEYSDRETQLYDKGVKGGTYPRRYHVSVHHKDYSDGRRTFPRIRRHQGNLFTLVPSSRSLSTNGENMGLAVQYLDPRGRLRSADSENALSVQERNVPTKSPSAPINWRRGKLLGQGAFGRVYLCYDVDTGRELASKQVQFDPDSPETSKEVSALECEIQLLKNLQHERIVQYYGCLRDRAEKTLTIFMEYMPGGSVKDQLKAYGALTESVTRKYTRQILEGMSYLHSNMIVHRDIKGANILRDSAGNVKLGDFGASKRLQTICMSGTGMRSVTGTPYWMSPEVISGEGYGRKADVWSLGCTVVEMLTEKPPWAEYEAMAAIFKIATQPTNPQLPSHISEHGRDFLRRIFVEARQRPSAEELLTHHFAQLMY
MEKK2wt confirm: raises or lowers MEK5 binding to wildtype human MEKK2, retest | binding response (% of control), % at 10 µM | shares compounds with MEKK3 PB1 HTS | bead flow cytometry, Alexa488-MEK5 binding to MEKK2 WT; actives lie on both sides | 5,900 tested, 2.4% active; in the data active = binding response below about 16% or above about 210%; inactive = in between
MEKK2mut confirm: signal of MEK5 binding to mutant human MEKK2, retest | shares compounds with MEKK3 PB1 HTS | bead flow cytometry, Alexa488-MEK5 binding to MEKK2 mutant | percent response, % at 10 µM | 5,900 tested, 2% active | AID 1893; in the data active = percent response mostly above about 71%, no sharp cut-off; inactive = mostly below about 38%;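 also: higher means compound restores mutant binding toward wildtype level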
MEKK3 confirm: confirmation of inhibitors of MEK5 binding to human MEKK3. shares compounds with MEKK3 PB1 HTS. bead flow cytometry, Alexa488-MEK5 binding to MEKK3; stronger effect = lower value. binding response (% of control), % at 10 µM. 5,900 tested, 1.8% active. AID 1894;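 active = binding response below 72% of control, or above a set upper limit, though filed actives all read lower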;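 also: 100% = DMSO only wells and 0% = binding blocked by excess unlabeled MEK5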
An asterisk follows results filed as active; [ ] = dose if it differs, or a comment.

FC(F)(F)c1cc(CCN2CCNC[C@@H]2Cc2ccccc2)cc(C(F)(F)F)c1 was read as Arr AP2 block 3, MEKK2 mut-MEK5 15, MEKK2 WT-MEK5 146*, MEKK3 PB1 HTS 113, MEKK2wt confirm 136, MEKK2mut confirm 39 and MEKK3 confirm 111.
`COc1ccc(OCC(=O)Nc2nc3c(s2)CCCC3)cc1` gave Arr AP2 block -11, MEKK2 mut-MEK5 5, MEKK2 WT-MEK5 111 and MEKK3 PB1 HTS 104.
For O=C(CCN1C(=O)c2ccccc2S1(=O)=O)N1CCN(c2cccc(Cl)c2)CC1 the results were Arr AP2 block 1.
Cc1cc2cc(C#N)c(N3CCOCC3)nc2cc1Cl was read as Arr AP2 block -4, MEKK2 mut-MEK5 5, MEKK2 WT-MEK5 101 and MEKK3 PB1 HTS 106.
`N/C(Cc1ccc([N+](=O)[O-])cc1)=N\OC(=O)Cc1ccc(Cl)cc1` gave Arr AP2 block -18, MEKK2 mut-MEK5 1, MEKK2 WT-MEK5 101, MEKK3 PB1 HTS 71*[inhibitor], MEKK2wt confirm 104, MEKK2mut confirm 1 and MEKK3 confirm 98.
Screening O=C(Nc1cccc(S(=O)(=O)N2CCCC2)c1)c1ccc2c(c1)OCO2 returned Arr AP2 block -7, MEKK2 mut-MEK5 10, MEKK2 WT-MEK5 107 and MEKK3 PB1 HTS 108.
CCN(CC)CCNC(C(=O)Nc1cc(C(F)(F)F)ccc1Cl)c1ccccc1 (stereo not given) was read as Arr AP2 block -4, MEKK2 mut-MEK5 0, MEKK2 WT-MEK5 106, MEKK3 PB1 HTS 143*, MEKK2wt confirm 111, MEKK2mut confirm 7 and MEKK3 confirm 103.
`CCOC(=O)c1cccc(-n2c(-c3ccc(OC)cc3)nc3nc4ccccc4nc32)c1` gave MEKK2 mut-MEK5 0, MEKK2 WT-MEK5 94, MEKK3 PB1 HTS 134*, MEKK2wt confirm 90, MEKK2mut confirm -4 and MEKK3 confirm 100.
COc1ccc(CCC(=O)Nc2cc([N+](=O)[O-])ccc2OC)cc1 was read as Arr AP2 block -6, MEKK2 mut-MEK5 -1, MEKK2 WT-MEK5 98 and MEKK3 PB1 HTS 102.
For CCOC(=O)c1c(CSC(=N)N)n(-c2ccc(C)cc2)c2cc(Br)c(OC(C)=O)cc12 the results were Arr AP2 block 14, MEKK2 mut-MEK5 70*, MEKK2 WT-MEK5 232*, MEKK3 PB1 HTS 102, MEKK2wt confirm 212*, MEKK2mut confirm 55 and MEKK3 confirm 108.
`O=C(Cn1nnc2ccccc21)N/N=C\c1cccs1` gave Arr AP2 block 37, MEKK2 mut-MEK5 11, MEKK2 WT-MEK5 107 and MEKK3 PB1 HTS 103.
For CCn1ncc(C2=NOC(C(=O)Nc3ccc4c(c3)OCO4)C2)c1C (stereo not given) the results were Arr AP2 block 1, MEKK2 mut-MEK5 -41, MEKK2 WT-MEK5 1.0*[inhibitor], MEKK3 PB1 HTS 2.0*[inhibitor], MEKK2wt confirm 101, MEKK2mut confirm -2 and MEKK3 confirm 105.
`COc1ccccc1C(c1nnnn1CC1CCCO1)N1CCC(C(N)=O)CC1` (stereo not given) gave Arr AP2 block -6, MEKK2 mut-MEK5 -5, MEKK2 WT-MEK5 85, MEKK3 PB1 HTS 74*[inhibitor], MEKK2wt confirm 103, MEKK2mut confirm -3 and MEKK3 confirm 99.
CC12CC3(C)CC(C)(C1)CC(C(=O)Nc1nn[nH]n1)(C2)C3 was read as Arr AP2 block -1, MEKK2 mut-MEK5 -14, MEKK2 WT-MEK5 87, MEKK3 PB1 HTS 81*[inhibitor], MEKK2wt confirm 91, MEKK2mut confirm -4 and MEKK3 confirm 99.
For COc1ccc2oc(=O)c(C(=O)NCC3CCCO3)cc2c1 (stereo not given) the results were Arr AP2 block -2, MEKK2 mut-MEK5 -7, MEKK2 WT-MEK5 94, MEKK3 PB1 HTS 82*[inhibitor], MEKK2wt confirm 101, MEKK2mut confirm -6 and MEKK3 confirm 98.
Screening CCOC(=O)C(NC(=O)Nc1ncccn1)(Oc1ccccc1)C(F)(F)F (stereo not given) returned Arr AP2 block 10, MEKK2 mut-MEK5 1, MEKK2 WT-MEK5 100 and MEKK3 PB1 HTS 101.
For COc1ccc(-c2csc(NC(=O)C3CCCCN3S(=O)(=O)c3ccccc3)n2)cc1 (stereo not given) the results were Arr AP2 block 3, MEKK2 mut-MEK5 -6, MEKK2 WT-MEK5 90, MEKK3 PB1 HTS 80*[inhibitor], MEKK2wt confirm 95, MEKK2mut confirm -5 and MEKK3 confirm 95.
NS(=O)(=O)c1ccc(NC(=O)CN2C(=O)c3ccccc3C2=O)cc1 was read as Arr AP2 block 27, MEKK2 mut-MEK5 5, MEKK2 WT-MEK5 100 and MEKK3 PB1 HTS 104.
`CCCn1c(=O)c2ccccc2n2c(SCc3nc4ccccc4s3)nnc12` gave Arr AP2 block -4, MEKK2 mut-MEK5 -26, MEKK2 WT-MEK5 -2.0*[inhibitor], MEKK3 PB1 HTS 1.0*[inhibitor], MEKK2wt confirm 103, MEKK2mut confirm 2 and MEKK3 confirm 106.
`C[C@H]1CN=C(Nc2ccccc2)N1CC1CCCCCC1` gave Arr AP2 block -10, MEKK2 mut-MEK5 -2, MEKK2 WT-MEK5 104 and MEKK3 PB1 HTS 101.
Screening Cc1cc(OC(C)C(=O)NCc2ccccn2)c2c(C)c(C)c(=O)oc2c1 (stereo not given) returned Arr AP2 block 24, MEKK2 mut-MEK5 -13, MEKK2 WT-MEK5 91 and MEKK3 PB1 HTS 88.
`Cc1nc(NC(=O)C23CC4CC(CC(C4)C2)C3)sc1Cc1ccc2c(c1)OCO2` gave Arr AP2 block 14, MEKK2 mut-MEK5 30, MEKK2 WT-MEK5 147*, MEKK3 PB1 HTS 108, MEKK2wt confirm 131, MEKK2mut confirm 15 and MEKK3 confirm 105.
Screening CSCCC(NC(=O)c1ccc(Cl)cc1Cl)C(=O)NNC(=O)c1ccncc1 (stereo not given) returned Arr AP2 block 7.
Cc1ccc(S(=O)(=O)N(C)CCN(C)S(=O)(=O)c2ccc(C)cc2)cc1 was read as Arr AP2 block -4.
`O=C(O)c1ccc(N2C(=O)c3cccnc3C2=O)cc1` gave Arr AP2 block -11, MEKK2 mut-MEK5 -4, MEKK2 WT-MEK5 97 and MEKK3 PB1 HTS 98.
`CCCOc1ccc(-c2nn(-c3ccccc3)cc2/C=C2\SC(N)=NC2=O)cc1C` gave Arr AP2 block -4, MEKK2 mut-MEK5 -2, MEKK2 WT-MEK5 96, MEKK3 PB1 HTS 129*, MEKK2wt confirm 94, MEKK2mut confirm -1 and MEKK3 confirm 104.
For CCc1[nH]nc(C(=O)N2CCCC(N3CCN(c4ccccc4C)CC3)C2)c1C (stereo not given) the results were Arr AP2 block -7, MEKK2 mut-MEK5 12, MEKK2 WT-MEK5 108 and MEKK3 PB1 HTS 106.
